Results pooled from the literature.
Protocols differ between the studies behind these lines.
Target: Death-associated protein kinase 1 (DAPK1, Homo sapiens, UniProt P53355)

COc1ncccc1-c1cnn2ccc(N3CCN(C(=O)OC(C)C)CC3)nc12
remaining binding (binding, competition with immobilised ligand; 1 µM): 82%

O=c1[nH]c2ccccc2n1C1CCN(Cc2ccc(-c3[nH]c4cc5ncnc5cc4nc3-c3ccccc3)cc2)CC1
remaining signal (cell-free assay; 0.5 µM): 82.9%

Cn1cncc1[C@](O)(COc1ccc(C#N)cc1-c1ccc(OC(F)(F)F)cc1)c1ccc(C#N)cc1
remaining binding (cell-free assay, competition with immobilised ligand; 1 µM): 84%

Cn1cc(-c2cccc(N3CCc4c(sc5c4CC(C)(C)C5)C3=O)c2CO)cc(Nc2ccncn2)c1=O
inhibition (enzyme activity, inhibitor; 1 µM): 1%

COc1cc(Nc2ncc(F)c(Nc3ccc4c(n3)NC(=O)C(C)(C)O4)n2)cc(OC)c1OC
inhibition (binding, competition with immobilised ligand; 10 µM): 97%

Cn1cc(-c2cc(F)cc(N3CCn4c(cc5c4CCCC5)C3=O)c2CO)cc(Nc2ccc(N3CCN(C4COC4)CC3)cn2)c1=O
inhibition (enzyme activity, inhibitor; 0.1 µM): 8%

Cc1nn(C)cc1-c1nc2c(N3CCN(Cc4ccc(Cl)cc4)CC3)c(Cl)cnc2[nH]1
remaining binding (binding, competition with immobilised ligand; 1 µM): 80%

CC(C)(C)c1cc(C=C(C#N)C#N)cc(Br)c1O
remaining activity (enzyme activity, inhibitor; 0.5 µM): 85.9%

Nc1ncc(-c2nc(N3CCOCC3)nc(N3CCOCC3)n2)c(C(F)F)n1
remaining binding (binding, competition with immobilised ligand; 10 µM): 94%
